# Measurements reported in ChEMBL document CHEMBL4402564, “Synthetic Lethality in Pancreatic Cancer: Discovery of a New RAD51-BRCA2 Small Molecule Disruptor That Inhibits Homologous Recombination and Synergizes with Olaparib” (J Med Chem, 2020).
# Active and inactive are the calls of the source. The calls are words filed in the database; no cut-off is given here.
# Molecular target: T1, DNA repair protein RAD51 homolog 1 (Homo sapiens, UniProt Q06609)
# T1 sequence (Q06609 whole entry): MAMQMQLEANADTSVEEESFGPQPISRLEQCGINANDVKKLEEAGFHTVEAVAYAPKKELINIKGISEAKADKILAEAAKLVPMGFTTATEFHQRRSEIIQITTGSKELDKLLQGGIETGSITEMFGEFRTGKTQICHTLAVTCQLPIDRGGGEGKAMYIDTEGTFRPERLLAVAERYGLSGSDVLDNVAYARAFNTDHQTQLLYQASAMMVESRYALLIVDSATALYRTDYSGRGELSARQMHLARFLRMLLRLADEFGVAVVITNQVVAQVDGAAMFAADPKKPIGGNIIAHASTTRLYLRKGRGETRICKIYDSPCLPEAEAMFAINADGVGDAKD
# Assay: Inhibition of biotinylated BRC4 peptide binding to His-tagged human RAD51 expressed in Escherichia coli Rosetta(DE3) pLysS cells assessed as BRC4-RAD51 protein -protein interaction by competitive ELISA
# In short: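 Biotinylated BRC4 peptide coated onto wells, washed with PBS/0.05% Tween-20, blocked with 1% BSA/PBST, then hybridized overnight with human RAD51. Compounds tested at 0.01–100 μM in triplicate with 1% DMSO constant. Bound RAD51 detected with anti-RAD51 and HRP secondary antibody, TMB colorimetric signal quenched with 1 M HCl. EC50 ± SD reported.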
row,SMILES,EC50
1,O=C(O)CCC(=O)N1N=C(c2c(-c3ccccc3)c3ccccc3[nH]c2=O)CC1c1ccc(C(F)(F)F)cc1 (racemic),Not Active
2,COc1ccc(C2CC(c3c(-c4ccccc4)c4cc(Cl)ccc4[nH]c3=O)=NN2C(=O)CCC(=O)O)cc1F (racemic),Not Active
3,O=C(O)CCC(=O)N1N=C(c2c(-c3ccccc3)c3cc(Cl)ccc3[nH]c2=O)CC1c1ccc2c(cnn2C2CCCCC2)c1 (racemic),Not Active
4,O=C(O)CCC(=O)N1N=C(c2c(-c3ccccc3)c3ccccc3[nH]c2=O)CC1c1ccc(F)cc1 (racemic),Not Active
5,CC(=O)N1N=C(c2c(-c3ccccc3)c3cc(Cl)ccc3[nH]c2=O)CC1c1ccc(C(F)(F)F)cc1 (racemic),Not Active
6,CCCn1cc2cc(C3CC(c4c(-c5ccccc5)c5cc(Cl)ccc5[nH]c4=O)=NN3C(=O)CCC(=O)O)ccc2n1 (racemic),Not Active
7,CC(=O)N1N=C(c2c(-c3ccccc3)c3cc(Cl)ccc3[nH]c2=O)CC1c1ccco1 (racemic),Not Active
8,NC(=O)CCC(=O)N1N=C(c2c(-c3ccccc3)c3cc(Cl)ccc3[nH]c2=O)CC1c1ccc(F)cc1 (racemic),Not Active
9,CC(C)(C)c1ccc(C2CC(c3c(-c4ccccc4)c4cc(Cl)ccc4[nH]c3=O)=NN2C(=O)CCC(=O)O)cc1 (racemic),Not Active
10,O=C(O)CCC(=O)N1N=C(c2c(-c3ccccc3)c3ccccc3[nH]c2=O)CC1c1cccc(Br)c1 (racemic),Not Active
11,NCCC(=O)N1N=C(c2c(-c3ccccc3)c3cc(Cl)ccc3[nH]c2=O)CC1c1ccc(F)cc1 (racemic),Not Active
12,O=C(O)CCC(=O)N1N=C(c2c(O)nc3ccc(Cl)cc3c2-c2ccccc2)CC1c1ccco1 (racemic),Not Active
13,COC(=O)CCC(=O)N1N=C(c2c(-c3ccccc3)c3cc(Cl)ccc3[nH]c2=O)CC1c1ccc(F)cc1 (racemic),Not Active
14,O=C(O)CCC(=O)N1N=C(c2c(-c3ccccc3)c3cc(Cl)ccc3[nH]c2=O)CC1c1ccc2nn(C3CCCCC3)cc2c1 (racemic),Not Active
15,CCCn1ncc2cc(C3CC(c4c(-c5ccccc5)c5cc(Cl)ccc5[nH]c4=O)=NN3C(=O)CCC(=O)O)ccc21 (racemic),Not Active
16,O=C(O)CCC(=O)N1N=C(c2c(-c3ccccc3)c3ccccc3[nH]c2=O)CC1c1ccc(Cl)cc1 (racemic),Not Active
17,O=C(O)CCC(=O)N1N=C(c2c(-c3ccccc3)c3ccccc3[nH]c2=O)CC1c1ccc(Br)cc1 (racemic),Not Active
18,COc1ccc(C2CC(c3c(O)nc4ccc(Cl)cc4c3-c3ccccc3)=NN2C(=O)CCC(=O)O)cc1 (racemic),Not Active
19,CS(=O)(=O)NCCC(=O)N1N=C(c2c(-c3ccccc3)c3cc(Cl)ccc3[nH]c2=O)CC1c1ccc(F)cc1 (racemic),Not Active
20,COc1ccc(C2CC(c3c(-c4ccccc4)c4ccccc4[nH]c3=O)=NN2C(=O)CCC(=O)O)cc1 (racemic),Not Active

# Test system: BXPC-3
# Assay: Antiproliferative activity against human BxPC3 cells after 72 hrs in presence of olaparib by CellTiter-Glo luminescent cell viability assay
# Format: functional, cell-based
# In short: (§1)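 BxPC-3 cells grown in RPMI 1640 with 10% FBS, penicillin/streptomycin and 2 mM glutamine. Disruptor given alone or with 10 μM olaparib in medium containing 0.6% DMSO, with the same DMSO in controls. Viability read at 72 h, measured alongside cell death.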
row,SMILES,Activity
1,O=C(O)CCC(=O)N1N=C(c2c(-c3ccccc3)c3cc(Cl)ccc3[nH]c2=O)CC1c1ccc(Br)cc1 (racemic),inactive
2,CCCn1ncc2cc(C3CC(c4c(-c5ccccc5)c5cc(Cl)ccc5[nH]c4=O)=NN3C(C)=O)ccc21 (racemic),inactive
3,CCC(=O)N1N=C(c2c(-c3ccccc3)c3cc(Cl)ccc3[nH]c2=O)CC1c1ccc(Br)cc1 (racemic),inactive
4,CCn1ccc2cc(C3CC(c4c(-c5ccccc5)c5cc(Cl)ccc5[nH]c4=O)=NN3C(=O)CCC(=O)O)ccc21 (racemic),inactive
5,CC(=O)N1N=C(c2c(-c3ccccc3)c3cc(Cl)ccc3[nH]c2=O)CC1c1ccc(Cl)cc1 (racemic),inactive
6,O=C(O)CCC(=O)N1N=C(c2c(-c3ccccc3)c3cc(Cl)ccc3[nH]c2=O)CC1c1ccc(-c2ccc(F)cc2)cc1 (racemic),inactive
7,CCC(=O)N1N=C(c2c(-c3ccccc3)c3cc(Cl)ccc3[nH]c2=O)CC1c1ccc(Cl)cc1 (racemic),inactive
8,O=C(O)CCC(=O)N1N=C(c2c(-c3ccccc3)c3cc(Cl)ccc3[nH]c2=O)CC1c1ccc(-c2ccc(Br)cc2)cc1 (racemic),inactive

# Test system: BXPC-3
# Assay: Antiproliferative activity against human BxPC3 cells at 20 uM after 72 hrs in presence of olaparib by CellTiter-Glo luminescent cell viability assay
# Format: functional, cell-based
# In short: as §1
row,SMILES,Activity
1,CCn1cc2cc(-c3ccc(C4CC(c5c(-c6ccccc6)c6cc(Cl)ccc6[nH]c5=O)=NN4C(=O)CCC(=O)O)cc3)ccc2n1 (racemic),Active

# Test system: CAPAN-1
# Assay: Induction of DNA damage in BRCA2 defective human Capan1 cells assessed as increase in gamma-H2AX labelling […] hrs by immunofluorescence microscopic analysis
# Format: functional, cell-based
# In short: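 Cells exposed 48 h to 20 μM disruptor alone or with 10 μM olaparib, in medium with 0.6% DMSO. Nuclear γ-H2AX foci visualized by immunofluorescence and percentage of labeled nuclei scored. BxPC-3 (functional BRCA2) and Capan-1 (BRCA2-defective) cultures in RPMI 1640 with 10% FBS.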
row,SMILES,Activity
1,O=C(c1cc(Cc2n[nH]c(=O)c3ccccc23)ccc1F)N1CCN(C(=O)C2CC2)CC1,Active

# Test system: BXPC-3
# Assay: Antiproliferative activity against human BxPC3 cells at 5 uM after 72 hrs in presence of olaparib by CellTiter-Glo luminescent cell viability assay
# Format: functional, cell-based
# In short: as §1
row,SMILES,Activity
1,Cn1ccc2cc(C3CC(c4c(-c5ccccc5)c5cc(Cl)ccc5[nH]c4=O)=NN3C(=O)CCC(=O)O)ccc21 (racemic),inactive

# Molecular target: T2, DNA repair protein RAD51 homolog 1 (Homo sapiens) (UniProt Q06609)
# T2 sequence (whole entry): T1 sequence (Q06609 whole entry)
# Assay: Inhibition of RAD51 interaction in human BxPC3 cells assessed as inhibition of homologous recombination incubated for 5 hrs by RT-PCR analysis
# Format: cell-based
# In short: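 Commercial two-plasmid recombination assay in BxPC-3 cells, with compound applied at different doses for 5 h simultaneously with plasmid transfection. Tested up to 40 μM, limited by solubility. Dose giving 50% HR inhibition estimated by polynomial regression.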
row,SMILES,inhibition
1,O=C(O)CCC(=O)N1N=C(c2c(-c3ccccc3)c3cc(Cl)ccc3[nH]c2=O)CC1c1ccc(Br)cc1 (racemic),inactive
2,CCCn1ncc2cc(C3CC(c4c(-c5ccccc5)c5cc(Cl)ccc5[nH]c4=O)=NN3C(C)=O)ccc21 (racemic),inactive
3,CCn1cc2cc(-c3ccc(C4CC(c5c(-c6ccccc6)c6cc(Cl)ccc6[nH]c5=O)=NN4C(=O)CCC(=O)O)cc3)ccc2n1 (racemic),inactive
4,CCC(=O)N1N=C(c2c(-c3ccccc3)c3cc(Cl)ccc3[nH]c2=O)CC1c1ccc(Br)cc1 (racemic),inactive
5,CC(=O)N1N=C(c2c(-c3ccccc3)c3cc(Cl)ccc3[nH]c2=O)CC1c1ccc(C(C)(C)C)cc1 (racemic),inactive
6,Cn1ccc2cc(C3CC(c4c(-c5ccccc5)c5cc(Cl)ccc5[nH]c4=O)=NN3C(=O)CCC(=O)O)ccc21 (racemic),inactive
7,CC(=O)N1N=C(c2c(-c3ccccc3)c3cc(Cl)ccc3[nH]c2=O)CC1c1ccc2c(ccn2C)c1 (racemic),inactive
8,CCC(=O)N1N=C(c2c(-c3ccccc3)c3cc(Cl)ccc3[nH]c2=O)CC1c1ccc(Cl)cc1 (racemic),inactive
